Tests used:
[1] = Cytotoxicity against human A549 cells assessed as reduction in cell viability after 48 hrs by MTT assay; format: functional, cell-based; settings: A549, 48 h
Procedure, shortened: (§1)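 Cells grown in DMEM or MEM with 10% FBS at 37 °C, 5% CO2. Seeded at 1×10^4 cells/well, incubated 48 h, then exposed to compound for 48 h with vehicle control. MTT (5 mg/mL stock) added for 4 h; formazan dissolved in DMSO, absorbance read at 570 nm. Preliminary screen at 50 µM. Compounds giving >50% inhibition were tested for dose-response curves; IC50 derived by linear regression of % inhibition versus concentration. Mean of three independent experiments in triplicate.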

[2] = Cytotoxicity against human PC3 cells assessed as growth inhibition at 50 uM after 48 hrs by MTT assay relative to control; format: functional; settings: PC-3, 48 h, read-out: GI; procedure, shortened: as §1
[3] = Cytotoxicity against HGC cells assessed as growth inhibition at 50 uM after 48 hrs by MTT assay relative to control; format: functional; settings: Homo sapiens, read-out: GI; procedure, shortened: as §1
[4] = Cytotoxicity against human A549 cells assessed as growth inhibition at 50 uM after 48 hrs by MTT assay relative to control; format: functional; settings: A549, 48 h, read-out: GI; procedure, shortened: as §1
[5] = Cytotoxicity against human DU145 cells assessed as growth inhibition at 50 uM after 48 hrs by MTT assay relative to control; format: functional; settings: DU-145, 48 h, read-out: GI; procedure, shortened: as §1
[6] = Cytotoxicity against human DU145 cells assessed as reduction in cell viability after 48 hrs by MTT assay; format: functional, cell-based; settings: DU-145, 48 h; procedure, shortened: as §1
[7] = Cytotoxicity against […] cells assessed as reduction in cell viability after 48 hrs by MTT assay; format: functional, cell-based; settings: 4T1, 48 h; procedure, shortened: as §1
[8] = Cytotoxicity against human PC3 cells assessed as reduction in cell viability after 48 hrs by MTT assay; format: functional, cell-based; settings: PC-3, 48 h; procedure, shortened: as §1
[9] = Cytotoxicity against […] cells assessed as growth inhibition at 50 uM after 48 hrs by MTT assay relative to control; format: functional; settings: Mus musculus, 4T1, 48 h; read-out: GI; procedure, shortened: as §1
[10] = Cytotoxicity against HGC cells assessed as reduction in cell viability after 48 hrs by MTT assay; format: functional, cell-based; settings: Homo sapiens; procedure, shortened: as §1
[11] = Cytotoxicity against human MDA-MB-231 cells assessed as growth inhibition at 50 uM after 48 hrs by MTT assay relative to control; format: functional; settings: MDA-MB-231, 48 h, read-out: GI; procedure, shortened: as §1
[12] = Cytotoxicity against human MCF7 cells assessed as growth inhibition at 50 uM after 48 hrs by MTT assay relative to control; format: functional; settings: MCF7, 48 h, read-out: GI; procedure, shortened: as §1
[13] = Cytotoxicity against human BT549 cells assessed as reduction in cell viability after 48 hrs by MTT assay; format: functional, cell-based; settings: BT-549, 48 h; procedure, shortened: as §1
[14] = Cytotoxicity against human MCF7 cells assessed as reduction in cell viability after 48 hrs by MTT assay; format: functional, cell-based; settings: MCF7, 48 h; procedure, shortened: as §1
[15] = Cytotoxicity against human MDA-MB-231 cells assessed as reduction in cell viability after 48 hrs by MTT assay; format: functional, cell-based; settings: MDA-MB-231, 48 h; procedure, shortened: as §1
[16] = Cytotoxicity against human BT549 cells assessed as growth inhibition at 50 uM after 48 hrs by MTT assay relative to control; format: functional; settings: BT-549, 48 h, read-out: GI; procedure, shortened: as §1
[17] = Cytotoxicity against human MCF10A cells assessed as reduction in cell viability after 48 hrs by MTT assay; format: toxicity, cell-based, MCF-10A; procedure, shortened: as §1
[18] = Selectivity ratio of IC50 for human MCF10A cells to IC50 for human MDA-MB-231 cells; format: ADME, cell-based, MCF-10A; settings: MCF10A cells versus MDA-MB-231 cells, read-out: Ratio IC50
[19] = Selectivity ratio of IC50 for human MCF10A cells to IC50 for […] cells; format: ADME, cell-based, MCF-10A; settings: MCF10A cells versus 4TI cells, read-out: Ratio IC50

| SMILES | IC50 [1] | inhibition of growth at 50 µM [2] | inhibition of growth at 50 µM [3] | inhibition of growth at 50 µM [4] | inhibition of growth at 50 µM [5] | IC50 [6] | IC50 [7] | IC50 [8] | inhibition of growth at 50 µM [9] | IC50 [10] | inhibition of growth at 50 µM [11] | inhibition of growth at 50 µM [12] | IC50 [13] | IC50 [14] | IC50 [15] | inhibition of growth at 50 µM [16] | IC50 at 48 h [17] | selectivity ratio [18] | selectivity ratio [19] |
| --- | --- | --- | --- | --- | --- | --- | --- | --- | --- | --- | --- | --- | --- | --- | --- | --- | --- | --- | --- |
| CCn1c(/C=C2/C(=O)Nc3ccc(Br)cc32)nc2ccccc21 | > 50 µM | > 50% | < 50% | < 50% | > 50% | 45.8 µM | 40.7 µM | 42.6 µM | > 50% | > 50 µM | – | – | – | – | – | – | – | – | – |
| CCn1c(/C=C2/C(=O)Nc3ccc(F)cc32)nc2ccccc21 | > 50 µM | < 50% | < 50% | < 50% | > 50% | 40.6 µM | > 50 µM | > 50 µM | < 50% | > 50 µM | < 50% | < 50% | > 50 µM | > 50 µM | > 50 µM | < 50% | – | – | – |
| CCn1c(/C=C2/C(=O)Nc3ccccc32)nc2ccccc21 | > 50 µM | > 50% | < 50% | < 50% | < 50% | > 50 µM | > 50 µM | 38 µM | < 50% | > 50 µM | < 50% | – | > 50 µM | – | > 50 µM | < 50% | – | – | – |
| CC(C)n1c(/C=C2/C(=O)Nc3ccc(F)cc32)nc2ccccc21 | 28.4 µM | > 50% | > 50% | > 50% | > 50% | 24.5 µM | 25.8 µM | 20.8 µM | > 50% | 28 µM | > 50% | > 50% | 26.7 µM | 29 µM | 22.7 µM | > 50% | > 100 µM | – | – |
| CC(C)n1c(/C=C2/C(=O)Nc3ccccc32)nc2ccccc21 | 35.3 µM | > 50% | > 50% | > 50% | > 50% | 38.1 µM | 40.4 µM | 37.6 µM | > 50% | 33.5 µM | > 50% | > 50% | 38.9 µM | 39.5 µM | 30.4 µM | > 50% | – | – | – |
| Cc1ccc2c(c1)/C(=C\c1nc3ccccc3n1C)C(=O)N2 | > 50 µM | < 50% | < 50% | < 50% | < 50% | > 50 µM | > 50 µM | > 50 µM | < 50% | > 50 µM | – | – | > 50 µM | – | – | < 50% | – | – | – |
| CCn1c(/C=C2/C(=O)Nc3ccc(Cl)cc32)nc2ccccc21 | > 50 µM | < 50% | < 50% | < 50% | < 50% | > 50 µM | > 50 µM | > 50 µM | < 50% | > 50 µM | > 50% | < 50% | > 50 µM | > 50 µM | 37.5 µM | < 50% | – | – | – |
| Cn1c(/C=C2/C(=O)Nc3ccc([N+](=O)[O-])cc32)nc2ccccc21 | > 50 µM | < 50% | – | < 50% | < 50% | > 50 µM | > 50 µM | > 50 µM | < 50% | – | – | – | – | – | – | – | – | – | – |
| Cn1c(/C=C2/C(=O)Nc3ccc(F)cc32)nc2ccccc21 | 34.6 µM | > 50% | > 50% | > 50% | > 50% | 32.3 µM | 29.6 µM | 34.2 µM | > 50% | 37.8 µM | > 50% | > 50% | 26.9 µM | 31.6 µM | 21.7 µM | > 50% | – | – | – |
| CCn1c(/C=C2/C(=O)Nc3ccc(C)cc32)nc2ccccc21 | > 50 µM | > 50% | < 50% | < 50% | > 50% | 39.3 µM | 39.4 µM | 38.6 µM | > 50% | > 50 µM | > 50% | < 50% | > 50 µM | > 50 µM | 40.6 µM | < 50% | – | – | – |
| Cn1c(/C=C2/C(=O)Nc3ccccc32)nc2ccccc21 | > 50 µM | < 50% | < 50% | < 50% | > 50% | 43.2 µM | > 50 µM | > 50 µM | < 50% | > 50 µM | < 50% | < 50% | > 50 µM | > 50 µM | > 50 µM | < 50% | – | – | – |
| CCn1c(/C=C2/C(=O)Nc3ccc([N+](=O)[O-])cc32)nc2ccccc21 | > 50 µM | > 50% | < 50% | < 50% | < 50% | > 50 µM | > 50 µM | 40.1 µM | < 50% | > 50 µM | – | < 50% | > 50 µM | > 50 µM | – | < 50% | – | – | – |
| Cc1ccc2c(c1)/C(=C\c1nc3ccccc3n1C(C)C)C(=O)N2 | 23 µM | > 50% | > 50% | > 50% | > 50% | 13.3 µM | 9.36 µM | 14 µM | > 50% | 14.6 µM | > 50% | > 50% | 23.7 µM | 16.3 µM | 7.23 µM | > 50% | 99.7 µM | 14 | 10.6 |
| Cn1c(/C=C2/C(=O)Nc3ccc(Cl)cc32)nc2ccccc21 | 39.7 µM | < 50% | > 50% | > 50% | > 50% | 38.9 µM | 43.6 µM | > 50 µM | > 50% | 43.6 µM | > 50% | < 50% | 39.1 µM | > 50 µM | 37.6 µM | > 50% | – | – | – |
| Cn1c(/C=C2/C(=O)Nc3ccc(Br)cc32)nc2ccccc21 | 41.2 µM | < 50% | < 50% | > 50% | > 50% | 39.6 µM | > 50 µM | > 50 µM | < 50% | > 50 µM | < 50% | < 50% | > 50 µM | > 50 µM | > 50 µM | < 50% | – | – | – |

Source: ChEMBL document CHEMBL3865824, “New (E)-1-alkyl-1H-benzo[d]imidazol-2-yl)methylene)indolin-2-ones: Synthesis, in vitro cytotoxicity evaluation and apoptosis inducing studies” (Eur J Med Chem, 2016)
